Measured values: ChEMBL document CHEMBL1955791, “Studies on gambogic acid (IV): Exploring structure-activity relationship with IκB kinase-beta (IKKβ)” (Eur J Med Chem, 2012)
Activity calls are given as the source filed them. The calls are words filed in the database; no cut-off is given here.

Experiments:
[1] = target: T1, Inhibitor of nuclear factor kappa-B kinase subunit beta (Homo sapiens, UniProt O14920); test: Inhibition of IKK-beta using TMB substrate after 15 mins by spectrophotometer analysis
T1 sequence (O14920 whole entry): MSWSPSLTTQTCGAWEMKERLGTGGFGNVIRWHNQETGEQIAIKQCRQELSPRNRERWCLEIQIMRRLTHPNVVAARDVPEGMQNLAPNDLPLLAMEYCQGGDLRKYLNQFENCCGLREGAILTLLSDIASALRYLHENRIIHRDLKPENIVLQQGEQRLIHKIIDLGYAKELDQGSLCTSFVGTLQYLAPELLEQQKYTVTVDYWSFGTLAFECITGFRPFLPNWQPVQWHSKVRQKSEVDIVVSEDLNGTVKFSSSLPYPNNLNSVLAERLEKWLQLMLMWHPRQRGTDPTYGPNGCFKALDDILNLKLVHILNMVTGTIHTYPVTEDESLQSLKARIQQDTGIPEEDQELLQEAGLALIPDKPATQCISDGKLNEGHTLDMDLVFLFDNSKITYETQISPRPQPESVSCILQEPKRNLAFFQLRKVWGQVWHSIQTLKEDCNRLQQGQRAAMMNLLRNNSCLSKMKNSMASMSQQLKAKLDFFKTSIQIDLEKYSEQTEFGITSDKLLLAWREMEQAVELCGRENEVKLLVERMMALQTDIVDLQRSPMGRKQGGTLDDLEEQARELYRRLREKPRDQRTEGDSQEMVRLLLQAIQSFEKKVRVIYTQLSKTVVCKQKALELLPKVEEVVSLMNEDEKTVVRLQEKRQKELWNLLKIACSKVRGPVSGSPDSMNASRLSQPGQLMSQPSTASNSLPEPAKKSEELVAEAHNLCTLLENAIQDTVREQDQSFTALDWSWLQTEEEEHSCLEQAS
Summary of the method: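 Kit-supplied IKKβ (50 ng in 4× reaction cocktail) preincubated with test sample 5 min at room temperature. 2× ATP/biotinylated substrate peptide cocktail added, 30 min at room temperature, stopped with 50 mM EDTA pH 8. Product captured on streptavidin plate, probed with anti-phospho-IκBα (Ser32) then HRP anti-rabbit IgG. TMB developed 15 min, read at 450 nm.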

U-251 [2] = test: Antiproliferative activity against human U251 cells after 24 hrs by MTT assay; format: functional, cell-based; details: U-251, 24 h
Summary of the method: (§1)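 Test agents diluted in culture medium, 24 h exposure. Viability read colorimetrically by MTT; vitality index (%) = A_treatment/A_control × 100; IC50 reported.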

A549 [3] = test: Antiproliferative activity against human A549 cells after 24 hrs by MTT assay; format: functional, cell-based; details: A549, 24 h; summary of the method: as §1
U-251 [4] = test: Induction of apoptosis in human U251 cells assessed as morphological changes at 8 uM after 24 hrs by inverted light microscopic analysis; format: functional, cell-based
Summary of the method: (§2)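 U251 cells in DMEM with 10% fetal calf serum under 5% CO2, exposed to compound for 24 h. Cell shape (rounding, shrinkage) inspected and photographed under an inverted light microscope at 200×, compared against untreated cells.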

A549 [5] = test: Inhibition of NF-kappaB activation in human A549 cells assessed as inhibition of TNFalpha-induced p65 nuclear translocation treated 4 hrs before TNFalpha stimulation measured after 30 mins by Western blotting; format: cell-based
Summary of the method: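 A549 cells either untreated or pretreated with compound for 4 h at 37 °C, then given TNFα 50 ng/mL for 30 min. Cytoplasmic and nuclear extracts were western-blotted for p65, with β-actin (cytoplasm) and histone (nucleus) as loading controls.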

A549 [6] = test: Inhibition of NF-kappaB activation in human A549 cells assessed as inhibition of TNFalpha/IFNgamma/IL-1beta-induced NF-kappaB nuclear translocation treated 2 hrs before TNFalpha/IFNgamma/IL-1beta stimulation measured after 30 mins; format: cell-based
Summary of the method: (§3)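 A549 cells plated at 9000 per well, serum-starved 18 h, then given compound at graded concentrations for 2 h at 37 °C. Stimulated 30 min at 37 °C with TNFα 50 ng/mL, IFN-γ 100 U/mL and IL-1β 100 U/mL. Fixed, permeabilised and immunostained for NF-κB. High-content imaging read-out was the nuclear/cytoplasmic NF-κB fluorescence ratio, taken as the translocation inhibition rate.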

[7] = target: T2, NF-kappa-B inhibitor alpha (Homo sapiens) (UniProt P25963); test: Inhibition of TNF-alpha-induced IkappaBalpha phosphorylation in human A549 cells at 4 to 8 uM treated 4 hrs before TNFalpha stimulation measured after 30 mins by Western blotting; format: cell-based
T2 sequence (whole entry): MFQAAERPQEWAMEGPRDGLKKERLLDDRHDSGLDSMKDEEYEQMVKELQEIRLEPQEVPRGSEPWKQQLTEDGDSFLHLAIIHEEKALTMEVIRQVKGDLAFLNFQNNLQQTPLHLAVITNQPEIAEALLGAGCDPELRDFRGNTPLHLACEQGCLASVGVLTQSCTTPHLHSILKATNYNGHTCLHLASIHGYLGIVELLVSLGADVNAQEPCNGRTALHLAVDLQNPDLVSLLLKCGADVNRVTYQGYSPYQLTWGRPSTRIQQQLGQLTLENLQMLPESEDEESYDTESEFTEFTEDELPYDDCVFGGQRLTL

[8] = target: T2, NF-kappa-B inhibitor alpha (Homo sapiens); test: Inhibition of TNF-alpha-induced IkappaBalpha degradation in human A549 cells at 4 to 8 uM treated 4 hrs before TNFalpha stimulation measured after 30 mins by Western blotting; format: cell-based
Summary of the method: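 A549 cells incubated 4 h with 4 or 8 μM compound, then exposed to TNF 0.1 ng/mL for various times. Cytoplasmic IκBα was followed by western blot.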

A549 [9] = test: Inhibition of NF-kappaB activation in human A549 cells assessed as inhibition of TNFalpha/IFNgamma/IL-1beta-induced NF-kappaB nuclear translocation at 5 uM treated 2 hrs before TNFalpha/IFNgamma/IL-1beta stimulation measured after 30 mins; format: cell-based; summary of the method: as §3
U-251 [10] = test: Induction of apoptosis in human U251 cells assessed as morphological changes at 4 to 64 uM after 24 hrs by inverted light microscopic analysis; format: functional, cell-based; summary of the method: as §2
U-251 [11] = test: Induction of apoptosis in human U251 cells assessed as appearance of nuclear condensation and apoptotic bodies at 4 to 64 uM after 24 hrs by DAPI staining; format: functional, cell-based
Summary of the method: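 Treated U251 cells stained with DAPI and examined by fluorescence microscopy at 400× for bright condensed nuclei and apoptotic bodies.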

U-251 [12] = test: Induction of apoptosis in human U251 cells assessed as increase in late apoptotic and necrotic cells at 4 to 16 uM after 24 hrs using Annexin V/propidium iodide staining by flow cytometry; format: functional
Summary of the method: (§4)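 U251 cells (DMEM, 10% fetal calf serum, 5% CO2) treated 24 h, washed with PBS and resuspended in binding buffer (pH 7.5, 10 mM HEPES, 2.5 mM CaCl2, 140 mM NaCl). Stained with Annexin V-FITC then PI for 10 min in the dark at room temperature, then analysed by flow cytometry. Lower-right quadrant counted as early/median apoptotic; upper-right as late apoptotic/necrotic.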

U-251 [13] = test: Induction of apoptosis in human U251 cells assessed as increase in early and median apoptotic cells at 4 to 16 uM after 24 hrs using Annexin V/propidium iodide staining by flow cytometry; format: functional; summary of the method: as §4

**Q.** For `CC(C)=CCc1c(O)cc(O)c2c(=O)c3ccccc3oc12`, which IC50 [1] is on record?
**A.** Its IC50 is 13.1 µM.

**Q.** What about the IC50 (U-251 [2]) of the same molecule?
**A.** Its IC50 is 46.8 µM.

**Q.** And the IC50 (A549 [3])?
**A.** Its IC50 is 34.9 µM.

**Q.** What does the source list for `CC(C)=CCC[C@]1(C)C=Cc2c(O)c3c(c(CC=C(C)C)c2O1)O[C@]12C(=C[C@@H]4C[C@H]1C(C)(C)O[C@@]2(C/C=C(/C)C(=O)O)C4=O)C3=O` [GAMBOGIC ACID]?
**A.** Activity (U-251 [4]): Active; IC50 [1]: 3.07 µM; inhibition (A549 [5]): Dose-dependent effect; inhibition (A549 [6]): Dose-dependent effect; inhibition [7]: Active; inhibition [8]: Active; IC50 (U-251 [2]): 2.56 µM; IC50 (A549 [3]): 1.1 µM; inhibition (A549 [9]): 50.2%

**Q.** With `CC(C)=CCc1c(O)cc(O)c2c1O[C@]13C(=C[C@@H]4C[C@H]1C(C)(C)O[C@@]3(CC=C(C)C)C4=O)C2=O` as the molecule, how does the IC50 [1] read?
**A.** The IC50 was 6.6 µM.

**Q.** And the IC50 (U-251 [2])?
**A.** Its IC50 is 8.57 µM.

**Q.** And the IC50 (A549 [3])?
**A.** Its IC50 is 3.58 µM.

**Q.** How did the IC50 [1] turn out when `CC(C)=CC[C@@]12OC(C)(C)[C@@H]3C[C@@H](C=C4C(=O)c5c(O)cccc5O[C@]431)C2=O` was run?
**A.** Its IC50 is 8.17 µM.

**Q.** And the IC50 (U-251 [2])?
**A.** The IC50 was 9.05 µM.

**Q.** What about the IC50 (A549 [3]) of the same molecule?
**A.** The IC50 was 0.7 µM.

**Q.** Which results are given for `CC(C)=CCc1c(O)cc2c(c1O)C(=O)C1=C[C@@H]3C[C@H]4C(C)(C)O[C@@](CC=C(C)C)(C3=O)[C@@]14O2`?
**A.** IC50 [1]: 10.8 µM; IC50 (U-251 [2]): 22.4 µM; IC50 (A549 [3]): 14.4 µM

**Q.** How did the IC50 [1] turn out when `CC(C)=CC[C@@]12OC(C)(C)[C@@H]3C[C@@H](C=C4C(=O)c5c(O)cc(O)cc5O[C@]431)C2=O` was run?
**A.** Its IC50 is 3.52 µM.

**Q.** And the Activity (U-251 [10])?
**A.** Its Activity is “Active”.

**Q.** And the Activity (U-251 [11])?
**A.** Its Activity is “Active”.

**Q.** What about the IC50 (U-251 [2]) of the same molecule?
**A.** The IC50 was 7.32 µM.

**Q.** And the Activity (U-251 [12])?
**A.** Its Activity is 34.24%.

**Q.** And the IC50 (A549 [3])?
**A.** Its IC50 is 2.67 µM.

**Q.** And the Activity (U-251 [13])?
**A.** Its Activity is 58.21%.

**Q.** How did the IC50 [1] turn out when `O=c1cc(-c2ccccc2)oc2c(O)c(O)ccc12` [7,8-DIHYDROXYFLAVONE] was run?
**A.** The IC50 was 9.82 µM.

**Q.** What about the IC50 (U-251 [2]) of the same molecule?
**A.** The IC50 was 50.1 µM.

**Q.** And the IC50 (A549 [3])?
**A.** The IC50 was 37.2 µM.

**Q.** How did the IC50 [1] turn out when `CC(C)=CC[C@@]12OC(C)(C)[C@@H]3C[C@@H](C=C4C(=O)c5ccccc5O[C@]431)C2=O` was run?
**A.** The IC50 was 24.2 µM.

**Q.** And the IC50 (U-251 [2])?
**A.** The IC50 was 18.7 µM.

**Q.** And the IC50 (A549 [3])?
**A.** Its IC50 is 1.93 µM.

**Q.** Which IC50 [1] does the source give for `CC(C)=CCc1cc(C2=CC(=O)C3=C[C@@H]4C[C@H]5C(C)(C)O[C@@](CC=C(C)C)(C4=O)[C@@]35O2)ccc1O` here?
**A.** The IC50 was 25.3 µM.

**Q.** And the IC50 (U-251 [2])?
**A.** The IC50 was 18.7 µM.

**Q.** What about the IC50 (A549 [3]) of the same molecule?
**A.** The IC50 was 15.5 µM.

**Q.** Which IC50 [1] does the source give for `CC(C)=CC[C@@]12OC(C)(C)[C@@H]3C[C@@H](C=C4C(=O)C=C(c5ccccc5)O[C@]431)C2=O` here?
**A.** The IC50 was 41.7 µM.

**Q.** What about the IC50 (U-251 [2]) of the same molecule?
**A.** Its IC50 is 40.2 µM.

**Q.** What about the IC50 (A549 [3]) of the same molecule?
**A.** The IC50 was 27.5 µM.

**Q.** Which results are given for `CC(C)=CC[C@@]12OC(C)(C)[C@@H]3C[C@@H](C=C4C(=O)CC(C)O[C@]431)C2=O` (stereo partly drawn)?
**A.** IC50 [1]: 40.3 µM; IC50 (U-251 [2]): 82.4 µM; IC50 (A549 [3]): 60.3 µM
